We go through 38 variants from the RNAGym collection of RNA variant scans (doi:10.1126/science.aae0568).

Fewer inactive variants are shown than the library holds.

B1: tRNA (parent)
chain: GUUCCGUUGGCGUAAUGGUAACGCGUCUCCCUCCUAAGGAGAAGACUGCGGGUUCGAGUCCCGUACGGAACG

The variants in this series derive from B1. Briefly: yeast fitness relative to wild type (ratio to wild type); higher = fitter; tRNA-Arg(CCU), competitive growth, 37 C, YPD. The method in brief:
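For this measurement, the tRNA-Arg(CCU) gene was varied by chemical synthesis at a 3% per-site mutation rate across 69 sites, and each variant was placed at the native genomic locus in Saccharomyces cerevisiae. The pooled strains went through a 24-hour competition in YPD at 37°C in six parallel replicates, with amplicons from start and end populations read by 100-nucleotide paired-end sequencing. Darwinian fitness relative to wild type followed from the change in each genotype's frequency. Genotypes needed ≥ 100 starting reads, and estimates < 0.5 were set to 0.5.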
As for GUUCCGUUGGCGUAAUGGUAACGCAUCUCCCUCCUAAGGAGAAGAUUGCGGGUUCGGGUCCCGUACGGAACG, the yeast fitness is 0.676.

Regarding GUUCCGUUGGCGUAAUGGUAACCCAUCUCCCUCCUAAGGAGAAGACUCCGGGUUCGAGUCCCGUACGGAACG, the yeast fitness was 0.594.

For GUUCCGUUGGCGUAAUGGUAUCGCGUCUCCCUCCUAAGGAGAAGACUGCGGGUUCGAGUCCCGUACCGUACG, the yeast fitness is not above 0.5.

Take GUUCCGUUGGCGUAAUGGUAACCCGUCUCCCUCCUAAGGAGAAGACUGCGGGUUCGAAUCCCGUACGGAACG: the yeast fitness stood at 0.6.

Regarding GUUCCGUUGGCGUGAUGGUAACGCGUCUCCUUUCUAAGGAGAAGCCUACGGGUUCGAGUCCCGUACGGAACG, the yeast fitness stood at 0.626.

For GUUCCGUUGGCGUAAUGGUAACGCGUCUACCUCCUAUGGAGACGACUGCGGGUUCGAGUCCCGUACGGAACG, the yeast fitness stood at 0.733.

Turning to GUUCCGUUGGCGUAAUGGUAACCAGUCUCGCUCCUAAGGUGAAGACAGCGCGUUCGAGUCCCGUACGGAACG, the yeast fitness is 0.506.

Take GUUCCGUUGGCGUAAUGGUGACGCGUCUGCCUCCUAAGGAGAAGACUGCGGGUUCGAGUCCCGUACGGAACG: the yeast fitness stood at 0.609.

GUUCCGUUGGCGUAAUGGUAACGCCUCUCCCUCGUAAGGAGAAGACUGCGAGUUCGAGUCCCGUACGGAACG: the yeast fitness was not above 0.5.

Regarding GUUCCGUUGGCGUAAUGGUAGCGCGUCUACCUCCUAAGGAGAAGAUUGCGGGUUCGAGCCCCGUACGGAACG, the yeast fitness is not above 0.5.

Regarding GUUCGGUUGGCGUAAUGGUAACGCAUCUCCCUCCUAAGGAGAAGACUGCGGGUUCGAGUCCCGUACGGUACG, the yeast fitness came to 0.75.

As for GUUGCGUUGGCGUAAUGGUAACGCGUCUCUCUCCUAAGGAGAAGACUGCGGGUUUGAGUCCCGUACGGAACG, the yeast fitness is not above 0.5.

In the case of GUUCCGUUGGCGUAAUGGUAACGCGUCUCCCUCCUAAGGAGAAGACUGCGGGUUCGAGUCCCGAUCGGAUCG, the yeast fitness is 0.601.

In the case of GUUCCGUUGGCGUAAUGGUAACGCGUCCCCCUCCUAAGGGGAAGACUGCGGCUUCGAGUCCCGUACGGAACG, the yeast fitness was not above 0.5.

Consider GUUCCGUUGGCGUAAAGGUAACGCGUCUCCCUCCUAAGGAGAAGACUGCGGGUUCGUGUCCCGUACGGUACG, for which the yeast fitness amounted to 0.526.

As to GUUCCGUUAGCGUAAUGGUAACGCGUCUCCCUCCAAAGGAGACGACUGCGGGUUCGAGUCCCGUACGGAACG, the yeast fitness is not above 0.5.

For GUUCCGUUGGCGUAAUGGUAACGCGUCUCCCUCCUAUGGAGAAGACUGCGGGUUCGAGUCCCCUACGGAACG, the yeast fitness turned out to be 0.591.

In the case of GUUCCGUUGGCGCAAUGGUAACGCGUCUGCCUCCUAAGGAGAAGACUGCGGGUUCGAGUCCUGUACGGCACG, the yeast fitness came to 0.537.

Regarding GUUCCUUUGGCGUAAUGGUAACGCGUCUCCCUCCUAAGGGGAAGACUGCGGGUUCGAGUCACGCACGGAACG, the yeast fitness is not above 0.5.

On to GUUCCGUUGGCGUAAUCGUAACGCGUCUCCCUCUUAAGGAGAAGACUGCGGGUUCGAGUCCCGUACGGAACG, for which the yeast fitness turned out to be 0.529.

As to GUUCCGUUGGCGUAAUGGUAACGCGUCUCCCUCCUAAGGAGAAGUUUGCGGGCUCGAGUCCCGUACGGAACG, the yeast fitness came out at 0.574.

Turning to GUUCCGUUGGCGUGAUGAUAAGGCGUCUCCCUCCUAAGGAGAAGACUGCGGGUUCGAGUCCCGUACGGAACG, the yeast fitness is not above 0.5.

In the case of GUUCCAUUGGCGUAAUGGUAACGCGUCUCCCUCCUAAGGAGAAGACUGCAGGUUCGAGUCCCGUAAGGAACG, the yeast fitness is not above 0.5.

For GUUCCGUUGGCGUAAUGAUAACGCGUCUCCCUCCUAAGGAGCAGACUGCGGGUUCGAGUCCCGUACGGUACG, the yeast fitness was determined as 0.542.

As to GUUCCGUUGGCGUAGUGGUAACGCGUCUCCCUCCUAAGGAGAAGACAGCGGGUUCGAGUCCCGUACGGAACG, the yeast fitness is 0.916.

For the variant GUUCGGUGGGGGUAAUGGUAACGCGUCUCCCUCCUAAGGAGAAGACUGCGGGUUCGAGUCCCGUACGGAACG, the yeast fitness was 0.509.

On to GUGCCGUUGGCGUAAUGGUAACGCGUCUCCCUCCUAAGAGGAAGACUGCGGGUUCGUGUCCCGUAUGGAACG, for which the yeast fitness is not above 0.5.

With GCUCCGUUGGCGUAAUGGUAACGGGUCUCCCUCCUAAGGAGAAGACUGCGGGUUCGAGUCGCGUACGGAACG, the yeast fitness is not above 0.5.

As for GAUCCGUUGGCGUAAUGGUAGCGCGUUUCCCUCCUAAGGAGAAGACUGCGGGUUCGAGUCCCGUACGGAACG, the yeast fitness amounted to 0.693.

In the case of GUUCCGUUGGCGUAAUGGUAACGCGUCUCCCUCCUAAGGAGUAGACUGUAGGUUCGAGUCCCGUACGGAACG, the yeast fitness amounted to 0.651.

GUUCCGAUGGCGUAAUGGUAACAUGUCUCCCUCCAAAGGAGAAGACUGCGGGUUCGAGUACCGUACGGAACG: the yeast fitness was 0.632.

In the case of GUUCCGUUGGCGUAAUGGUAACGCGUCUGCCUCCUAAGGAGAAAACUGCGGGUUCGAGUCCCGUACGGAACG, the yeast fitness stood at 0.593.

GUUGCGUUGGCGUAAUGGUAACGCGUCUCCCUCCUAAGGAGAAGACUGCGGGUUCGACUCCUGUACGGAACG: the yeast fitness amounted to 0.651.

In the case of GUACCGUUCGCGUAAUGGUGACGCGUCUCCCUCCUAAGGGGAAGACUGCGGGUUCGAGUCCCGCACGGAACG, the yeast fitness was not above 0.5.

As to GUUCCGUUGGCGUAAUGGUAACGCGUCUCCCUCCUCUGGAGAAGACUGCGGGUUCGAGUCCCGUACGGAACG, the yeast fitness is not above 0.5.

On to GUUCCGUUGACGUAAUGGUAACGCGUCUCCCUCCUAUGGAGAAGACUGCGGGUUCGAGUCGCGUAGGGAACG, for which the yeast fitness stood at 0.623.

GUUCCGUUGACGUAAUGGUAACGCGUCUCCCUCCUAAGGAGAAGCCUGCCCGUUUGAGUCCCGUACGAACCG: the yeast fitness was not above 0.5.

On to GUUCCGUUGGCGUAGUGGUAACGCGUCUUCCUCGUAAGGCGAAGACUGCGGGUUCGAGUCCCGUACGGAACG, for which the yeast fitness was determined as 0.694.
